In ChEMBL document CHEMBL2177069, “Novel peptidomimetic compounds containing redox active chalcogens and quinones as potential anticancer agents” (Eur J Med Chem, 2012):
pIC50: −log10 of the molar value. Active and inactive are the calls of the source. The rule behind the calls is not given here.

Assays:
TK-10 = test: Cytotoxicity against human TK10 cells; type: functional
CAKI-1 = test: Cytotoxicity against human Caki1 cells; type: functional
ACHN = test: Cytotoxicity against human ACHN cells; type: functional
LOX IMVI = test: Cytotoxicity against human LOXIMVI cells; type: functional
NCI-H322M = test: Cytotoxicity against human NCI-H322M cells; type: functional
Saccharomyces cerevisiae [1] = test: Growth inhibition of GSH2-deficient Saccharomyces cerevisiae YOL049W mutant at 20 ug/disc after 24 to 48 hrs by agar diffusion assay; type: functional; details: read-out: DIZ
Outline: (§1)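 S. cerevisiae deletion mutants or wild type grown on YPD, seeded into liquid agar medium at an optical density of 0.1. 6 mm paper discs soaked with methanolic compound solution were placed on the plates and incubated at 30 °C. Growth was checked after 1 and 2 days, and the inhibition zone diameter was recorded in mm.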

HT-29 = test: Cytotoxicity against human HT-29 cells; type: functional
RPMI-8226 = test: Cytotoxicity against human RPMI8226 cells; type: functional
HL-60 = test: Cytotoxicity against human HL60 cells; type: functional
Saccharomyces cerevisiae [2] = test: Growth inhibition of SOD1-deficient Saccharomyces cerevisiae YJR104C mutant at 20 ug/disc after 24 to 48 hrs by agar diffusion assay; type: functional; details: read-out: DIZ; outline: as §1
EKVX = test: Cytotoxicity against human EKVX cells; type: functional
PtK2 [3] = test: Induction of oxidative stress in potoroo PtK2 cells assessed as reduction in cell adhesion after 24 hrs by immunofluorescence microscopic analysis; type: functional, cell-based; details: Potorous tridactylus
Outline: (§2)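 PtK2 cells were grown on coverslips and treated once semi-confluent, for 24 h. Cells were fixed with 3.7% paraformaldehyde followed by 0.1% Triton X-100, or with cold methanol/acetone 50:50. Primary and secondary antibodies were applied for 45 min each: anti-GRP94 for ER, anti-α-tubulin. Actin was stained with phalloidin and nuclei with DAPI. Imaging was by fluorescence microscopy with a CCD camera.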

PtK2 [4] = test: Induction of oxidative stress in potoroo PtK2 cells assessed as hole in the endoplasmic reticulum after 24 hrs by immunofluorescence microscopic analysis; type: functional, cell-based; details: Potorous tridactylus; outline: as §2
SF-268 = test: Cytotoxicity against human SF268 cells; type: functional
MCF7 = test: Cytotoxicity against human MCF7 cells after 24 hrs by MTT assay; type: functional, cell-based; details: MCF7, 24 h
Outline: (§3)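 MTT assay. Cells were seeded at 50,000 cells/mL in medium with 10% fetal calf serum and grown for two days at 37 °C, 10% CO2. Serial dilutions of compound were then added for 24 h. MTT was added (final 0.5 mg/mL) for 2 h, and the formazan was pelleted, washed, dissolved in isopropanol with 0.4% HCl and read at 590 nm. IC50 is the concentration giving 50% of untreated-control absorbance, taken from dose-response curves; mean of two parallel experiments.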

OVCAR-4 = test: Cytotoxicity against human OVCAR4 cells; type: functional
Saccharomyces cerevisiae [5] = test: Growth inhibition of GTT2-deficient Saccharomyces cerevisiae YLL060C mutant at 20 ug/disc after 24 to 48 hrs by agar diffusion assay; type: functional; details: read-out: DIZ; outline: as §1
MDA-MB-231 = test: Cytotoxicity against human MDA-MB-231 cells; type: functional
CCRF-CEM = test: Cytotoxicity against human CCRF-CEM cells; type: functional
SK-OV-3 = test: Cytotoxicity against human SKOV3 cells; type: functional
PtK2 [6] = test: Induction of oxidative stress in potoroo PtK2 cells assessed as change in cell morphology after 24 hrs by immunofluorescence microscopic analysis; type: functional, cell-based; details: Potorous tridactylus; outline: as §2
PtK2 [7] = test: Induction of oxidative stress in potoroo PtK2 cells assessed as reduction in actin stress fibres after 24 hrs by immunofluorescence microscopic analysis; type: functional, cell-based; details: Potorous tridactylus; outline: as §2
A498 [8] = test: Cytotoxicity against human A498 cells after 24 hrs by MTT assay; type: functional, cell-based; details: A498, 24 h; outline: as §3
OVCAR-8 = test: Cytotoxicity against human OVCAR8 cells; type: functional
[9] = Cytotoxicity against human 786-O cells; type: functional
HCT-116 = test: Cytotoxicity against human HCT116 cells; type: functional
SF-539 = test: Cytotoxicity against human SF539 cells; type: functional
PtK2 [10] = test: Induction of oxidative stress in potoroo PtK2 cells assessed as change in microtubular network after 24 hrs by immunofluorescence microscopic analysis; type: functional, cell-based; details: Potorous tridactylus; outline: as §2
HCC 2998 = test: Cytotoxicity against human HCC2998 cells; type: functional
A498 [11] = test: Cytotoxicity against human A498 cells; type: functional
COLO 205 = test: Cytotoxicity against human COLO205 cells; type: functional
T47D = test: Cytotoxicity against human T47D cells; type: functional
SR = test: Cytotoxicity against human SR cells; type: functional
BT-549 = test: Cytotoxicity against human BT549 cells; type: functional
NCI-H23 = test: Cytotoxicity against human NCI-H23 cells; type: functional
U-251 = test: Cytotoxicity against human U251 cells; type: functional
MDA-MB-468 = test: Cytotoxicity against human MDA-MB-468 cells; type: functional
UACC-257 = test: Cytotoxicity against human UACC257 cells; type: functional
OVCAR-3 = test: Cytotoxicity against human OVCAR3 cells; type: functional

Compound CC1=C([Se]CC(OC(=O)[C@@H](CO)NC(=O)OC(C)(C)C)C(=O)NC(C)(C)C)C(=O)c2ccccc2C1=O (stereo not given in full) has a GI50 (TK-10) of 2 µM, an LC50 (TK-10) of 6.03 µM and a TGI (TK-10; read-out: pTGI (converted)) of 3.47 µM. It also gave a GI50 (CAKI-1) of 1.74 µM, an LC50 (CAKI-1) of 6.61 µM and a TGI (CAKI-1; read-out: pTGI (converted)) of 3.39 µM. It also gave a GI50 (ACHN) of 1.58 µM, an LC50 (ACHN) of 5.75 µM and a TGI (ACHN; read-out: pTGI (converted)) of 3.02 µM. For the same compound, the GI50 (LOX IMVI) was 1.58 µM, the LC50 (LOX IMVI) was 5.75 µM and the TGI (LOX IMVI; read-out: pTGI (converted)) was 3.02 µM. The GI50 (NCI-H322M) was 0.447 µM, the LC50 (NCI-H322M) was 32.4 µM and the TGI (NCI-H322M; read-out: pTGI (converted)) was 3.72 µM. For the same compound, the zone of inhibition at 20 µg/disc (Saccharomyces cerevisiae [1]) was 18 mm, the GI50 (HT-29) was 2.29 µM and the LC50 (HT-29) was 9.77 µM. For the same compound, the TGI (HT-29; read-out: pTGI (converted)) was 4.79 µM, the GI50 (RPMI-8226) was 2.75 µM and the LC50 (RPMI-8226) was greater than 100 µM. It also gave a TGI (RPMI-8226; read-out: pTGI (converted)) of 8.91 µM, a GI50 (HL-60) of 0.871 µM and an LC50 (HL-60) greater than 100 µM. It also gave a TGI (HL-60; read-out: pTGI (converted)) of 3.8 µM, a zone of inhibition at 20 µg/disc (Saccharomyces cerevisiae [2]) of 22 mm and a GI50 (EKVX) of 1.78 µM. For the same compound, the LC50 (EKVX) was 7.76 µM, the TGI (EKVX; read-out: pTGI (converted)) was 3.72 µM and the Activity (PtK2 [3]) was “Active”. For the same compound, the Activity (PtK2 [4]) was “Active”, the GI50 (SF-268) was 1.91 µM and the LC50 (SF-268) was 5.89 µM. The TGI (SF-268; read-out: pTGI (converted)) was 3.31 µM, the pIC50 (MCF7) was 5.52 and the GI50 (OVCAR-4) was 1.23 µM. It also gave an LC50 (OVCAR-4) of 5.01 µM, a TGI (OVCAR-4; read-out: pTGI (converted)) of 2.51 µM and a zone of inhibition at 20 µg/disc (Saccharomyces cerevisiae [5]) of 21 mm. It also gave a GI50 (MDA-MB-231) of 1.62 µM, an LC50 (MDA-MB-231) of 6.03 µM and a TGI (MDA-MB-231; read-out: pTGI (converted)) of 3.16 µM. The GI50 (CCRF-CEM) was 0.525 µM, the LC50 (CCRF-CEM) was greater than 100 µM and the TGI (CCRF-CEM; read-out: pTGI) was greater than 100 µM. It also gave a GI50 (SK-OV-3) of 1.26 µM, an LC50 (SK-OV-3) of 5.13 µM and a TGI (SK-OV-3; read-out: pTGI (converted)) of 2.57 µM. For the same compound, the Activity (PtK2 [6]) was “Active”, the Activity (PtK2 [7]) was “Active” and the pIC50 (A498 [8]) was 5.30. It also gave a GI50 (OVCAR-8) of 1.86 µM, a TGI (OVCAR-8; read-out: pTGI (converted)) of 3.55 µM and a GI50 ([9]; 786-0) of 1.95 µM. For the same compound, the LC50 ([9]; 786-0) was 5.89 µM, the TGI ([9]; 786-0, read-out: pTGI (converted)) was 3.39 µM and the GI50 (HCT-116) was 1.45 µM. It also gave an LC50 (HCT-116) of 5.37 µM, a TGI (HCT-116; read-out: pTGI (converted)) of 2.82 µM and a GI50 (SF-539) of 1.58 µM. The LC50 (SF-539) was 5.89 µM, the TGI (SF-539; read-out: pTGI (converted)) was 3.09 µM and the Activity (PtK2 [10]) was “inactive”. It also gave a GI50 (HCC 2998) of 1.82 µM, an LC50 (HCC 2998) of 5.75 µM and a TGI (HCC 2998; read-out: pTGI (converted)) of 3.24 µM. The GI50 (A498 [11]) was 3.63 µM, the LC50 (50% lethal concentration) (A498 [11]) was 39.8 µM and the TGI (A498 [11]; read-out: pTGI (converted)) was 15.1 µM. For the same compound, the GI50 (COLO 205) was 1.82 µM, the CC50 (COLO 205; read-out: pLC50 (the source's name) (converted)) was 6.03 µM and the TGI (COLO 205; read-out: pTGI (converted)) was 3.31 µM. It also gave a GI50 (T47D) of 0.331 µM, an LC50 (T47D) of 8.91 µM and a TGI (T47D; read-out: pTGI (converted)) of 1.07 µM. For the same compound, the GI50 (SR) was 0.741 µM, the LC50 (SR) was greater than 100 µM and the GI50 (BT-549) was 1.58 µM. For the same compound, the LC50 (BT-549) was 5.37 µM, the TGI (BT-549; read-out: pTGI (converted)) was 2.95 µM and the GI50 (NCI-H23) was 1.48 µM. For the same compound, the LC50 (NCI-H23) was 6.92 µM, the TGI (NCI-H23; read-out: pTGI (converted)) was 3.24 µM and the GI50 (U-251) was 0.977 µM. The LC50 (U-251) was 6.61 µM, the TGI (U-251; read-out: pTGI (converted)) was 2.57 µM and the GI50 (MDA-MB-468) was 0.759 µM. It also gave an LC50 (MDA-MB-468) of 5.89 µM, a TGI (MDA-MB-468; read-out: pTGI (converted)) of 2.29 µM and a GI50 (UACC-257) of 1.74 µM. For the same compound, the LC50 (UACC-257) was 6.03 µM, the TGI (UACC-257; read-out: pTGI (converted)) was 3.24 µM and the GI50 (OVCAR-3) was 1.78 µM. For the same compound, the LC50 (OVCAR-3) was 5.62 µM and the TGI (OVCAR-3; read-out: pTGI (converted)) was 3.16 µM.
